The text below walks through data of ChEMBL document CHEMBL3813699, “Structure-Activity Relationships of a Diverse Class of Halogenated Phenazines That Targets Persistent, Antibiotic-Tolerant Bacterial Biofilms and Mycobacterium tuberculosis” (J Med Chem, 2016).

SMILES strings stand for the structures. In brackets after ≈: the same amount, converted by molar mass. Activity calls are given as the source filed them. The calls are words filed in the database; no cut-off is given here. A value given as a limit tells only on which side of the number the result lay.

The test system of series [1] is Mycobacterium tuberculosis. Put plainly: Antibacterial activity against Mycobacterium tuberculosis H37Ra ATCC 25177 after 7 days by two-fold serial dilution method. It counts as functional. Conditions: H37Ra ATCC 25177, 168 h.
The nature of series [2]: Aqueous solubility of compound in media after 16 hrs. It counts as physicochemical.
Series [3] is described as follows: Dissociation constant, pKa of compound. Type of series: physicochemical.
The test system of series [4] is Staphylococcus aureus. Description: Antibacterial activity against methicillin-resistant Staphylococcus aureus clinical isolate 2 incubated for 16 to 18 hrs by broth microdilution method. Type of series: functional. Background: Dilution methods test growth across graded concentrations, often in twofold steps.
Series [5] can be described thus: Induction of hemolysis in human RBC at 200 uM incubated for 1 hr. Type of series: cell-based, Erythrocyte. Conditions: red blood cells, read-out: Activity. The procedure, abridged:
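Human RBCs (EDTA), washed three times in Tris-buffered saline pH 7.2; 2% hRBC with compound at final 200 µM, 1 h 37 °C; supernatant OD405; % hemolysis relative to DMSO (0%) and Triton X (100%).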

Series [6] has as its system Staphylococcus epidermidis. Put plainly: Antibacterial activity against methicillin-resistant Staphylococcus epidermidis ATCC 35984 assessed as biofilm eradication incubated for 24 hrs by CBD assay. It counts as functional. Conditions: for MBC: Staphylococcus epidermidis, ATCC 35984, 24 h. An outline of the steps: (§1)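 Calgary Biofilm Device: pegs inoculated with mid-log culture diluted 1,000-fold in TSB + 0.5% glucose, 24 h 37 °C; washed pegs challenged with 2-fold dilutions 24 h 37 °C; pegs moved to fresh TSBG 24 h; MBEC = lowest concentration leaving no turbidity; 2–6 independent experiments.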

In series [7] the test system is Staphylococcus epidermidis. Description: Antibacterial activity against methicillin-resistant Staphylococcus epidermidis ATCC 35984 incubated for 16 to 18 hrs by broth microdilution method. It counts as functional.
The subject of series [8] is Staphylococcus aureus. Put plainly: Antibacterial activity against methicillin-resistant Staphylococcus aureus clinical isolate 2 incubated for 16 hrs by broth microdilution method. Conditions: isolate 2, 16 h. Type of series: functional.
The subject of series [9] is Enterococcus faecium. Description: Antibiofilm activity against […]-resistant Enterococcus faecium ATCC 700221 assessed as biofilm eradication incubated for 24 hrs by CBD assay. It counts as functional. Conditions: for MBC: Enterococcus faecium, ATCC 700221, 24 h. An outline of the steps:
as §1

Series [10] concerns Staphylococcus aureus. Description: Antibacterial activity against methicillin-resistant Staphylococcus aureus BAA-44 incubated for 16 to 18 hrs by broth microdilution method. It counts as functional.
Series [11] has as its system Staphylococcus epidermidis. Put plainly: Antibacterial activity against Staphylococcus epidermidis ATCC 12228 incubated for 16 to 18 hrs by broth microdilution method. Type of series: functional.
Series [12] has as its system Enterococcus faecium. Put plainly: Antibacterial activity against vancomycin-resistant Enterococcus faecium ATCC 700221 incubated for 16 to 18 hrs by broth microdilution method. It counts as functional.
In series [13] the test system is HeLa. Description: Cytotoxicity against human HeLa cells after 24 hrs by LDH release assay. It counts as cell-based. The procedure, abridged:
(§2)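 HeLa in DMEM + 10% FBS, 37 °C 5% CO2, at 70–80% confluence treated with 25, 50, 100 µM for 24 h; DMSO vehicle; Triton X-100 2% v/v max-LDH control, medium-only negative; supernatant with LDH reaction mix 30 min room temperature, stopped, absorbance 490 nm.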
On the technique in general: LDH in the medium is a marker of cell lysis.

Series [14] has as its system Staphylococcus aureus. Put plainly: Antibacterial activity against methicillin-resistant Staphylococcus aureus BAA-1707 incubated for 16 to 18 hrs by broth microdilution method. It counts as functional.
Series [15] concerns Staphylococcus epidermidis. Description: Antibiofilm activity against methicillin-resistant Staphylococcus epidermidis ATCC 35984 assessed as biofilm eradication at 0.1 to 10 uM incubated for 24 hrs by live/dead staining-based fluorescence microscopic analysis. It counts as functional, organism-based. An outline of the steps:
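MRSE 35984 mid-log culture diluted 1:1,000, biofilm grown 24 h at 37 °C on glass dish, saline wash, treated in fresh media 0.1, 1, 10 µM for 24 h at 37 °C; DMSO negative control; Live/Dead stain 15 min dark, paraformaldehyde fixed, fluorescence microscopy.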

For series [16], the system named is Staphylococcus aureus. Put plainly: Antibacterial activity against methicillin-resistant Staphylococcus aureus clinical isolate 2 incubated for 16 hrs by broth microdilution method in presence of Cu2+. Type of series: functional. The conditions noted are these: isolate 2, 16 h.
The test system of series [17] is HeLa. Description: Cytotoxicity against human HeLa cells assessed as cell death at 50 uM after 24 hrs by LDH release assay. Type of series: cell-based. An outline of the steps: as §2
Series [18] relates to Staphylococcus epidermidis. Description: Antibiofilm activity against methicillin-resistant Staphylococcus epidermidis ATCC 35984 assessed as reduction in persister cells level within biofilms MBEC incubated for 24 hrs by CBD assay. It counts as functional. Also on record: scale not given: the % may be the effect or the level left. An outline of the steps:
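After CBD challenge and recovery, pegs sonicated 30 min in PBS and plated to count viable biofilm cells (CFU/mL) at and below MBEC.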

Series [19] relates to Staphylococcus aureus. Put plainly: Antibiofilm activity against methicillin-resistant Staphylococcus aureus isolate 2 assessed as biofilm eradication incubated for 24 hrs by CBD assay. It counts as functional. Conditions: for MBC: Staphylococcus aureus, isolate 2, 24 h. An outline of the steps: as §1
In series [20] the test system is HeLa. Put plainly: Cytotoxicity against human HeLa cells assessed as induction of cell death at 100 uM after 24 hrs by LDH release assay. Type of series: cell-based. The procedure, abridged:
as §2

A short description of series [21]: Metal chelating activity assessed as insoluble Cu2+-compound complex formation by UV-vis spectroscopic analysis. Type of series: physicochemical. The procedure, abridged: (§3)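 UV-vis monitoring after adding 0.5 equivalents CuSO4 or ammonium iron(II) sulfate to stirred 10 mM ligand in DMSO; Cu stoichiometry from free ligand remaining after 2 h room-temperature stirring with varying CuSO4 in methanol, filtered, redissolved in DMSO, A440 against calibration curve.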

Series [22] has as its system Staphylococcus aureus. Description: Antibacterial activity against Staphylococcus aureus ATCC 25923 incubated for 16 to 20 hrs by broth microdilution method. Type of series: functional.
In series [23] the test system is Staphylococcus aureus. Put plainly: Antibacterial activity against methicillin-resistant Staphylococcus aureus clinical isolate 2 incubated for 16 hrs by broth microdilution method in presence of ascorbic acid. It counts as functional, organism-based.
The nature of series [24]: Metal chelating activity assessed as soluble Fe2+-compound complex formation by UV-vis spectroscopic analysis. It counts as physicochemical. The procedure, abridged: as §3
Series [25] has as its system Staphylococcus aureus. Put plainly: Antibiofilm activity against methicillin-resistant Staphylococcus aureus BAA-44 assessed as biofilm eradication incubated for 24 hrs by CBD assay. It counts as functional. An outline of the steps:
as §1

Series [26] relates to Staphylococcus aureus. Put plainly: Antibacterial activity against methicillin-resistant Staphylococcus aureus clinical isolate 2 incubated for 16 hrs by broth microdilution method in presence of Fe2+. The conditions noted are these: isolate 2, 16 h. It counts as functional.
In series [27] the test system is Staphylococcus aureus. Put plainly: Antibiofilm activity against methicillin-resistant Staphylococcus aureus BAA-1707 assessed as biofilm eradication incubated for 24 hrs by CBD assay. Type of series: functional. The procedure, abridged: as §1
In series [28] the test system is Staphylococcus aureus. Put plainly: Antibacterial activity against methicillin-resistant Staphylococcus aureus clinical isolate 2 incubated for 16 hrs by broth microdilution method in presence of thiourea. Type of series: functional, organism-based.
For series [29], the system named is Staphylococcus epidermidis. Put plainly: Antibacterial activity against Staphylococcus epidermidis ATCC 12228 incubated for 16 to 20 hrs by broth microdilution method. Type of series: functional.
Series [30] deals with Staphylococcus aureus. Put plainly: Antibacterial activity against methicillin-resistant Staphylococcus aureus clinical isolate 2 incubated for 16 hrs by broth microdilution method in presence of MnTBAP. Type of series: functional, organism-based.
Series [31] can be described thus: Metal chelating activity assessed as soluble Cu2+-compound complex formation by UV-vis spectroscopic analysis. It counts as physicochemical. An outline of the steps: as §3

With `Oc1ccc(Br)c2nc3cc(Cl)c(Cl)cc3nc12`, the MIC – broadly, the least concentration at which growth counts as inhibited – in [1] was 3.13 µM (≈ 1.08 µg/mL); against Staphylococcus aureus [4], 0.78 µM (≈ 0.268 µg/mL); in [7], 1.56 µM (≈ 0.537 µg/mL); against Staphylococcus aureus [8] it was 0.78 µM (≈ 0.268 µg/mL); against Staphylococcus aureus [10], 1.17 µM (≈ 0.402 µg/mL); in series [11], 3.13 µM (≈ 1.08 µg/mL). Besides, the MIC worked out at 6.25 µM (≈ 2.15 µg/mL) in the series with Enterococcus faecium [12] and 0.3 µM (≈ 0.103 µg/mL) against Staphylococcus aureus [14]. The amount in solution in series [2] (solubility at 16 h) came to 200 µM (≈ 68.8 µg/mL). For the same compound, the pKa (in general, the negative logarithm of the acid dissociation constant) in series [3] came out at 8.42. For the same compound, the hemolysis at 1 h, 200 µM in series [5] was 2.7%. In addition, the MBEC in series [6] came out at 100 µM; with Enterococcus faecium [9], 25 µM. Besides, the MBC in [6] was found to be 37.5 µM (≈ 12.9 µg/mL); in the series with Enterococcus faecium [9] it was 100 µM (≈ 34.4 µg/mL). Also, the IC50 (commonly the point on the concentration scale where inhibition reaches its midpoint) with HeLa [13] is greater than 100 µM.
On to `Oc1c(Br)cc(I)c2nc3cc(Cl)c(Cl)cc3nc12`, for which the MIC in series [1] worked out at 12.5 µM (≈ 5.87 µg/mL); in the series on Staphylococcus aureus [16], 100 µM; against Staphylococcus aureus [4] it was 3.13 µM (≈ 1.47 µg/mL); in series [7], 3.13 µM (≈ 1.47 µg/mL); with Staphylococcus aureus [8], 6.25 µM (≈ 2.94 µg/mL); in the series with Staphylococcus aureus [10], 3.13 µM (≈ 1.47 µg/mL). Also, the MIC worked out at 0.1 µM (≈ 0.047 µg/mL) in series [11], 0.1 µM (≈ 0.047 µg/mL) in the series on Enterococcus faecium [12] and 0.3 µM (≈ 0.141 µg/mL) against Staphylococcus aureus [14]. Also, the outcome in series [15] was Active. Besides, the solubility – broadly, the dissolved amount per volume that the medium holds – at 16 h in series [2] was determined as 200 µM (≈ 94 µg/mL). The hemolysis at 1 h, 200 µM in [5] was determined as 2.7%. For the same compound, the MBEC in series [6] turned out to be 2.35 µM; in the series on Enterococcus faecium [9], 0.2 µM; with Staphylococcus aureus [19] it was 9.38 µM. Also, the MBC in series [6] was 1.56 µM (≈ 0.733 µg/mL); in the series with Enterococcus faecium [9], 0.2 µM (≈ 0.094 µg/mL); in the series on Staphylococcus aureus [19], 3.13 µM (≈ 1.47 µg/mL). The Activity entry in the series on HeLa [17] is reported as “Non-toxic”; in [18], greater than 99.99%; in the series on HeLa [20], 70%. In the series with HeLa [13], this compound came in with an IC50 greater than 50 µM.
As to `Oc1c(Br)cc(Br)c2nc3ccccc3nc12`, the outcome in [21] and in series [24] was Active. In addition, the MIC is 25 µM (≈ 8.85 µg/mL) in [1]; 0.78 µM (≈ 0.276 µg/mL) in the series on Staphylococcus aureus [22]; 75 µM in the series on Staphylococcus aureus [16]; 3.13 µM in the series on Staphylococcus aureus [26]; 6.25 µM (≈ 2.21 µg/mL) against Enterococcus faecium [12]; 0.27 µg/mL (≈ 0.763 µM) in series [29]. For the same compound, the result with Staphylococcus aureus [23], with Staphylococcus aureus [28] and with Staphylococcus aureus [30] was Active. The hemolysis at 1 h, 200 µM in series [5] was no more than 1%. Besides, the MBEC in [6] was 250 µM; with Staphylococcus aureus [25], 188 µM; in the series with Staphylococcus aureus [27] it was 375 µM; with Staphylococcus aureus [19] it was 93.8 µM. Also, the MBC in series [6] amounted to 23.5 µM (≈ 8.32 µg/mL); with Staphylococcus aureus [25] (Staphylococcus aureus, BAA-44, 24 h), 62.5 µM (≈ 22.1 µg/mL); in the series on Staphylococcus aureus [27] (Staphylococcus aureus, BAA-1707, 24 h), 62.5 µM (≈ 22.1 µg/mL); in the series on Staphylococcus aureus [19] it was 15.6 µM (≈ 5.52 µg/mL). In the series with HeLa [13], this compound had an IC50 greater than 100 µM.
Regarding `Cc1ccc2c(Br)cc(Br)c(O)c2n1` [BROQUINALDOL], the MIC in series [1] was 25 µM (≈ 7.92 µg/mL); in [7] it was 0.3 µM (≈ 0.0951 µg/mL); in the series on Staphylococcus aureus [10], 0.78 µM (≈ 0.247 µg/mL); in [11], 0.78 µM (≈ 0.247 µg/mL); in the series on Enterococcus faecium [12] it was 2.35 µM (≈ 0.745 µg/mL); with Staphylococcus aureus [14], 0.78 µM (≈ 0.247 µg/mL). The outcome in [24] and in series [31] was Active. The results for the MBEC (in series [6]; in the series on Enterococcus faecium [9]; with Staphylococcus aureus [19]) were 93.8 µM, 1.5 µM and 188 µM, respectively. In addition, the MBC in series [6] was 9.38 µM (≈ 2.97 µg/mL); in the series on Enterococcus faecium [9], 2 µM (≈ 0.634 µg/mL); in the series on Staphylococcus aureus [19], 23.5 µM (≈ 7.45 µg/mL). In addition, the IC50 in the series with HeLa [13] was greater than 100 µM.
